Test results reported in article PMC11600170 (JACS Au, 2024).

What was measured:
[1] = system: MOLM13 cells; assay: Cell viability / antiproliferation assay in MOLM13 cells; format: cell-based, human; conditions: 72-h viability, CRBN WT and CRBN-null HEK293T and MOLM13 cells, 10 μM and 1 μM
How it was run: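 Screening ran as a 72-h viability assay in CRBN wild-type and CRBN-null (knockout) HEK293T and MOLM13 cells. Lenalidomide and CC-885 served as controls. MOLM13 CRBN WT and KO cells were tested in biological triplicates, and the assay was repeated in three separate experiments.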

[2] = system: MOLM13 cells; assay: RNA-seq with differential expression, KEGG enrichment and GSEA in MOLM13 cells; format: cell-based, human; conditions: 200 nM, 24 h, fold change ≥2 and adjusted p-value ≤0.05

| SMILES | activity in CRBN-dependent proliferation screen [1] | number of differentially expressed genes (DEGs) [2] |
| --- | --- | --- |
| Cc1ccc(NC(=O)NCc2ccc3c(c2)CN(C2CCC(=O)NC2=O)C3=O)cc1Cl (stereo not drawn) [CC-885] | nonselective profile | – |
| Nc1cccc2c1CN(C1CCC(=O)NC1=O)C2=O (stereo not drawn) [lenalidomide] | minimal activity | – |
| CN1CCc2[nH]c(-c3ccnc(NC(=O)[C@@H](CC(F)F)c4ccc(F)cc4)c3)c(Nc3ccccc3)c2C1=O [BAY-204] | – | 5,020 genes |
